Measured values reported in ChEMBL document CHEMBL1135780, “6-Chloro-3-alkylamino-4H-thieno[3,2-e]-1,2,4-thiadiazine 1,1-dioxide derivatives potently and selectively activate ATP sensitive potassium channels of pancreatic beta-cells” (J Med Chem, 2002).

Key:
[1] = tested on: Beta-TC6; assay: Maximum inhibition of glucose stimulated insulin release from mouse beta-TC6 cells at 10 uM in vitro.; type: functional
[2] = tested on: Beta-TC6; assay: Ability to inhibit the release of insulin from the mouse beta-TC6 cell line; type: functional, cell-based
Summary of the method: (§1)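 βTC6 cells, 5 × 10⁴/well, grown 3 days in DMEM + 10% FCS, 11 mM glucose, 20 mM Hepes. Washed twice in NN buffer with 0.1% BSA, preincubated 60 min, then 3 h with 22 mM glucose, 0.1 mM IBMX and serial compound dilutions. Insulin in supernatant measured by in-house ELISA (guinea pig anti-insulin, rat insulin standard). Reference compound as positive control.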

[3] = Changes in potassium fluxes assessed in the glucose responsive insulin-producing murine cell line beta-TC3; type: functional, cell-based, Mus musculus
Summary of the method: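 βTC3 membrane potential read as DiBAC4(3) fluorescence at 0.01, 0.1, 1, 10 and 100 µM, four wells each. Signal normalized to each well's initial value and expressed as fractional fluorescence change over 45 min incubation. EC50 from four-parameter nonlinear fit; mean ± SEM of at least three independent experiments.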

[4] = species: Rattus norvegicus; assay: Ability to relax phenylephrine-contracted rat aorta rings; type: functional
[5] = tested on: Beta-TC6; assay: Percentage insulin release in vitro in beta-TC6 cells; type: functional; conditions: Mus musculus; summary of the method: as §1
[6] = species: Rattus norvegicus; assay: Maximum change in MAP in rat; type: functional
Summary of the method: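 Anaesthetized male Sprague–Dawley rats given 3 mg/kg iv bolus (0.3 mg/kg for one compound) in 0.15% NaOH/saline via jugular cannula. Maximal percent change in mean arterial pressure over 5 min after dosing; mean ± SEM, 2–4 animals.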

[7] = species: Rattus norvegicus; assay: Vasodilation effects on Wistar rat mesenteric arteries precontracted with phenylephrine; type: functional
[8] = species: Rattus norvegicus; assay: Inhibition of glucose-stimulated insulin release from Wistar rat islets; type: functional
Summary of the method: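 Isolated rat islets held overnight in RPMI, 10% FCS, 11 mM glucose, then 10 islets/well overnight in DMEM, 10% FCS, 3 mM glucose. Run like the βTC6 assay (60 min NN buffer preincubation, 3 h with 22 mM glucose and serial dilutions) without IBMX. Insulin by in-house ELISA.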

[9] = species: Rattus norvegicus; assay: Reduction in plasma insulin in 30 min post-injection in rat; type: functional; parameters: concentration or dose not given beside the values
Summary of the method: (§2)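 Postprandial male Sprague–Dawley rats, 280–320 g, under Hypnorm/Dormicum at 37 °C. 3 mg/kg iv bolus over 20 s via jugular cannula (0.3 mg/kg for one compound), dissolved in 0.15% NaOH and saline. Blood taken every 5–10 min from 15 min pre- to 30 min postinjection. Plasma insulin by ELISA, as % reduction from pre-dose level. 2–4 animals.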

[10] = species: Rattus norvegicus; assay: Maximum reduction in plasma insulin in rat; type: functional; summary of the method: as §2
[11] = target: T1, Sulfonylurea receptor 1, Kir6.2 (Homo sapiens, UniProt Q09428+Q14654); assay: Inhibition of [3H]glibenclamide binding to HEK293 cells co-expressing human Sulfonylurea receptor SUR1 and Inward rectifier K+ channel Kir6.2 at high affinity state with 2 mM MgATP; type: cell-based
[12] = target: T1, Sulfonylurea receptor 1, Kir6.2; assay: Inhibition of [3H]glibenclamide binding to HEK293 cells co-expressing human Sulfonylurea receptor SUR1 and Inward rectifier K+ channel Kir6.2 at low affinity state with 2 mM MgATP; type: cell-based
[13] = target: T1, Sulfonylurea receptor 1, Kir6.2; assay: Inhibition of [3H]glibenclamide binding to HEK293 cells co-expressing human Sulfonylurea receptor SUR1 and Inward rectifier K+ channel Kir6.2 without ATP; type: cell-based
[14] = Oral bioavailability in rat (Sprague-Dawley); type: ADME, organism-based; conditions: in vivo; for bioavailability: Sprague-Dawley
Summary of the method: (§3)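 Cassette dosing, two compounds per cassette, in Sprague–Dawley rats of about 180 g, n = 2. iv doses 0.5 or 0.89 mg/kg; oral doses 1.89 or 2.0 mg/kg. Vehicle 0.1 M potassium phosphate pH 8.0, or PEG 300 based. Heart-puncture sampling, one rat per point. Plasma levels by LC/MS/MS; noncompartmental analysis.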

[15] = species: Rattus norvegicus; assay: Effective concentration required for relaxation of rat aorta rings; type: functional
[16] = Acid dissociation constant was determined; type: ADME
Summary of the method: (§4)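 Potentiometric titration from pH 2 to 10.5 in 80% MeOH cosolvent. Three titrations on the same sample, with 0.15 M KCl added before the second. psKa values extrapolated to 0% cosolvent by Yasuda–Shedlovsky.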

[17] = Half life after oral administration to Sprague-Dawley rats; type: ADME, organism-based; conditions: rat, in vivo; summary of the method: as §3
[18] = Partition coefficient (logP); type: physicochemical; conditions: octanol/water
[19] = (§5) LogD for water and octanol distribution coefficient at pH 7.4; type: physicochemical
Summary of the method: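 Three titrations on one sample, with 1.00 mL then 10.00 mL octanol added before the second and third. Aqueous pKa used in refinement; combined multiset gives LogD at pH 7.4.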

[20] = as §5; type: physicochemical; remark: listed apart in the source
Summary of the method: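 Octanol/water distribution measured by potentiometric titration, pH 10.5 to 2.0. Three titrations on one sample, with 1.00 mL then 10.00 mL octanol added before the second and third. Aqueous pKa used in refinement; combined multiset gives LogD at pH 7.4.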

[21] = Compound was evaluated for physiochemical property pKa; type: physicochemical; summary of the method: as §4
[22] = species: Rattus norvegicus; assay: Effective concentration required for relaxation of the rat aorta rings; type: functional

T1 sequence (Q14654 whole entry): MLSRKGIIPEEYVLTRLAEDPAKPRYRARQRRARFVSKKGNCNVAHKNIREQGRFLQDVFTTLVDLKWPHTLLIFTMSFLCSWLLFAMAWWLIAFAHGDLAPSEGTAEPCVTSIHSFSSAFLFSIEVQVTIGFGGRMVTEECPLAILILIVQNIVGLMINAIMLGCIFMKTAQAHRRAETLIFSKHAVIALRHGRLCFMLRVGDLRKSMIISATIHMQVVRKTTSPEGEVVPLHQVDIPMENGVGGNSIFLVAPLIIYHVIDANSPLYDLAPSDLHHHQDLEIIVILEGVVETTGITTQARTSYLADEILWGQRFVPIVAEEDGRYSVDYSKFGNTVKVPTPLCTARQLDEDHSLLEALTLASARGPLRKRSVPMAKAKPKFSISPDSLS
T1 sequence (Q09428 whole entry): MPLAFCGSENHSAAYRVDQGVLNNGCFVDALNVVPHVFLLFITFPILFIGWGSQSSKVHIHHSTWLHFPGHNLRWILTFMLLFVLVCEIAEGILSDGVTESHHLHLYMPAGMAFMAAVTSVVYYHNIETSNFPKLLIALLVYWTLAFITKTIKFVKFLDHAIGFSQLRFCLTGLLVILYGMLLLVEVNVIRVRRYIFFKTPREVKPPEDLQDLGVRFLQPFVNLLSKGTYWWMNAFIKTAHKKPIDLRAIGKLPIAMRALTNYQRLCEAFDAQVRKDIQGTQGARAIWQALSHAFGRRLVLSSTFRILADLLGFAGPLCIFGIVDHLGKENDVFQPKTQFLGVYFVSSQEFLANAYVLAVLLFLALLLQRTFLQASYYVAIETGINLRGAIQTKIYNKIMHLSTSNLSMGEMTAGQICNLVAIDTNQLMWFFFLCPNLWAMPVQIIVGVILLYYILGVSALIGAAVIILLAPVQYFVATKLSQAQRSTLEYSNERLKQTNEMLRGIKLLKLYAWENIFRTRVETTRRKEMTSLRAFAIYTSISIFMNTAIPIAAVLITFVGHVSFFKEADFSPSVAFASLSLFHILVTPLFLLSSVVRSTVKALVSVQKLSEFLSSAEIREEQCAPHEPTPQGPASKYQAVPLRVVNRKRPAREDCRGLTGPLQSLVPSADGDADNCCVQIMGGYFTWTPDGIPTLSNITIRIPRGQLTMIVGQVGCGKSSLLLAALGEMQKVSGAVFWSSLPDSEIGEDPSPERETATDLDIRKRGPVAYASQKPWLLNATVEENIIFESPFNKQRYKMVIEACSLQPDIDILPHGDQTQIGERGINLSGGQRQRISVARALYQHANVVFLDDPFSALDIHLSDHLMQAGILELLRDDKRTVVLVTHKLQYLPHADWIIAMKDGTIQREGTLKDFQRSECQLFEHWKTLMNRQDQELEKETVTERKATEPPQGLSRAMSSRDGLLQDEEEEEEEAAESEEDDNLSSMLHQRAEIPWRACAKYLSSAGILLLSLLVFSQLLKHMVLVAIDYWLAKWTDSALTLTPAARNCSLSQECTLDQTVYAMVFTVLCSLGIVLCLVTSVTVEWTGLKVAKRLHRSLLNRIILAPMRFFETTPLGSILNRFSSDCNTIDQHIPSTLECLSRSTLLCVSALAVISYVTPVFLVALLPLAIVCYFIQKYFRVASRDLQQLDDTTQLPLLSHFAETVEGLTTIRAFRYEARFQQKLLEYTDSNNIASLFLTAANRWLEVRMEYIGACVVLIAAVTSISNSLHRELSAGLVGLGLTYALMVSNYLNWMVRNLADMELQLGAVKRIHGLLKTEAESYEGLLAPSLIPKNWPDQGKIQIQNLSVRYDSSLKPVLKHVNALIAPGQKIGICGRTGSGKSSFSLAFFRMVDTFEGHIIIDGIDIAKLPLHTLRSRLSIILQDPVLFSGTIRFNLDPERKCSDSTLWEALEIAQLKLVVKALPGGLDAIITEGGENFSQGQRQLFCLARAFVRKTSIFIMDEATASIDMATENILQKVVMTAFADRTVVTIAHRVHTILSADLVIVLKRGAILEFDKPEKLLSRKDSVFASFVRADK

Structure (SMILES)	Emax at 10 µM [1] [%]	IC50 [2] [µM]	EC50 [3] [µM]	EC50 [4] [µM]	Emax [5] [%]	Change [6] [%]	EC50 [7] [µM]	IC50 [8] [µM]	Reduction [9] [%]	Reduction [10] [%]	further results
CCC(C)NC1=NS(=O)(=O)c2sc(Cl)cc2N1 (centres undefined)	74	0.16	1.3	65	–	–	–	–	–	–	–
CCCCCCCCNC1=NS(=O)(=O)c2sc(Cl)cc2N1	76	1.5	0.5	176	–	–	–	–	–	–	–
CC1(NC2=NS(=O)(=O)c3sc(Cl)cc3N2)CCC1	–	0.02	0.014	6.5	91	-48	7.2	0.01	76	82	IC50 [11]: 0.003 µM; IC50 [12]: 10.8 µM; IC50 [13]: 859 µM
CC(C)[C@H](C)NC1=NS(=O)(=O)c2sc(Cl)cc2N1	80	0.56	14	> 300	–	–	–	–	–	–	–
CC(C)CCCC(C)NC1=NS(=O)(=O)c2sc(Cl)cc2N1 (racemic)	72	4.89	2	25.2	–	–	–	–	–	–	–
CC1(NC2=NS(=O)(=O)c3sc(Cl)cc3N2)CCCCC1	62	5.33	1	1.4	–	–	–	–	–	–	–
CC1=Nc2ccc(Cl)cc2S(=O)(=O)N1 [DIAZOXIDE]	–	–	77.4	–	23	-26	20.8	20.3	53	53	F [14]: 154%; EC50 [15]: 12.8 µM
O=S1(=O)NC(NC2CCCCC2)=Nc2cc(Cl)sc21	40	25.6	8	6.8	–	–	–	–	–	–	–
CC(C)NC1=NS(=O)(=O)c2sc(Cl)cc2N1	–	0.23	0.6	266	85	-19	6.2	0.18	96	96	bioavailability [14]: 65%; pKa [16]: 8.35; half-life [17]: 2.73 h; logP [18]: 1.84; IC50 [11]: 0.34 µM; IC50 [12]: 187 µM; IC50 [13]: 554 µM; logD [19]: 1.63
CCC(C)CNC1=NS(=O)(=O)c2sc(Cl)cc2N1 (racemic)	48	0.15	20	20.5	–	–	–	–	–	–	logD [20]: 3.14; logP [18]: 3.17; pKa [21]: 8.29
O=S1(=O)NC(NC2CCC2)=Nc2cc(Cl)sc21	–	0.49	1.4	27	78	5	38.6	0.05	100	100	bioavailability [14]: 49%; half-life [17]: 1.88 h; IC50 [11]: 0.12 µM; IC50 [12]: 146 µM; IC50 [13]: 943 µM
O=S1(=O)NC(NC2CC2)=Nc2cc(Cl)sc21	37	7.38	> 30	28.2	–	–	–	–	–	–	–
O=S1(=O)NC(NC2CCCC2)=Nc2cc(Cl)sc21	–	1.15	0.4	> 300	67	29	10.8	0.44	22	99	–
CC1(NC2=NS(=O)(=O)c3sc(Cl)cc3N2)CC1 [TIFENAZOXIDE]	–	0.15	0.6	119	69	-4	14.3	–	77	85	–
CCCCNC1=NS(=O)(=O)c2sc(Cl)cc2N1	66	1.39	0.6	13.4	–	–	–	–	–	–	EC50 [22]: 13.4 µM
